Results published in ChEMBL document CHEMBL1122327, “Replacement of aromatic or heteroaromatic groups in nonsteroidal antiinflammatory agents with the ferrocene group” (1983).
Calls of active or inactive are those of the source. The calls are words filed in the database; no cut-off is given here.

Legend:
[1] = species on record: Homo sapiens; assay: Evaluated for the inhibition of platelet aggregation at dose of 100 uM; assay type: functional
Procedure, shortened: (§1)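 Human platelet-rich plasma from citrated blood of volunteers who had taken no drugs for at least 10 days, adjusted to 300 000 platelets/μL with platelet-poor plasma. Compound added in PEG 300, then 8 min at 37 °C and 2 min equilibration with stirring at 1200 rpm. Collagen added to trigger aggregation. Maximum rise in light transmission measured within 1–2.5 h of the blood draw; % inhibition calculated against control.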

[2] = species on record: Homo sapiens; assay: Evaluated for the inhibition of platelet aggregation at dose of 20 uM; assay type: functional; procedure, shortened: as §1
[3] = species on record: Homo sapiens; assay: Evaluated for the inhibition of serotonin release from platelets at dose of 100 uM; assay type: functional
Procedure, shortened: (§2)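 Human platelet-rich plasma at 300 000 platelets/μL, loaded with [3H]5-HT (0.5 μM final, 50 μCi/μmol) for 30 min at room temperature. Compound added in PEG 300 and incubated 10 min at 37 °C, then stirred with collagen (1.6 μL/mL final) for 5 min. Reaction stopped with EDTA and samples centrifuged. Supernatant radioactivity counted by scintillation; % inhibition calculated against vehicle-treated plasma.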

[4] = test system: Rattus norvegicus; assay: Evaluated for the percentage inhibition by adjuvant arthritis test at a dose of 100 mg/kg administarted perorally; Inactive; assay type: functional, organism-based; set-up: dose 100 mg/kg
[5] = species on record: Homo sapiens; assay: Evaluated for the inhibition of serotonin release from platelets at dose of 20 uM; assay type: functional; procedure, shortened: as §2
[6] = test system: Rattus norvegicus; assay: Evaluated for the percentage inhibition by adjuvant arthritis test at a dose of 50 mg/kg administarted perorally; assay type: functional; settings: route oral
[7] = species on record: Homo sapiens; assay: percent inhibition of serotonin release from platelets at a concentration of 100 uM; assay type: functional
Procedure, shortened: (§3)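 Human platelet-rich plasma at 300 000/μL, loaded with [3H]5-HT (0.5 μM final) for 30 min at room temperature. Compound in PEG 300 incubated 10 min at 37 °C, then stirred with collagen (1.6 μL/mL final) for 5 min and stopped with EDTA. After centrifugation, supernatant radioactivity was counted by scintillation. Percent inhibition calculated against vehicle-treated plasma.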

[8] = species on record: Homo sapiens; assay: percent inhibition of serotonin release from platelets at a concentration of 20 uM; assay type: functional; procedure, shortened: as §3
[9] = species on record: Homo sapiens; assay: Percent inhibition of collagen-induced platelet aggregation at a concentration of 100 uM; assay type: functional
Procedure, shortened: (§4)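 Human platelet-rich plasma from drug-free volunteers (citrated blood, 450 g spin), adjusted to 300 000 platelets/μL with platelet-poor plasma. Compound in PEG 300 preincubated 8 min at 37 °C, then 2 min equilibration with stirring at 1200 rpm. Aggregation triggered with collagen; maximum rise in light transmission read by aggregometer. Percent inhibition calculated against control. Runs done 1–2.5 h after blood draw.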

[10] = species on record: Homo sapiens; assay: Percent inhibition of collagen-induced platelet aggregation at a concentration of 20 uM; assay type: functional; procedure, shortened: as §4
[11] = test system: Rattus norvegicus; assay: Evaluated for the percentage inhibition by adjuvant arthritis test at a dose of 25 mg/kg administarted perorally; Inactive; assay type: functional, organism-based; set-up: dose 25 mg/kg
[12] = test system: Rattus norvegicus; assay: Evaluated for the percentage inhibition by adjuvant arthritis test at a dose of 50 mg/kg administarted perorally; Inactive; assay type: functional, organism-based; set-up: dose 50 mg/kg

“calcium salt of 4-Ferrocenoyl-1-methyl-1H-pyrrole-2-acetate” gave an inhibition [1] of 3%, an inhibition [2] of 2% and an inhibition [3] of 12%. For the same molecule, the inhibition [4] was “inactive” and the inhibition [5] was 10%.

With O=C(O)CCC(=O)c1ccc(-c2ccccc2)cc1 [FENBUFEN] the inhibition in vivo at 50 mg/kg [6] was 71%.

Work on CC(C(=O)O)c1ccc(-c2ccccc2)c(F)c1 (stereo unspecified) [FLURBIPROFEN] yielded an inhibition at 100 µM [7] of 90%, an inhibition at 20 µM [8] of 86% and an inhibition at 100 µM [9] of 89%. The inhibition at 20 µM [10] was 88% and the inhibition in vivo at 50 mg/kg [6] was 55%.

For “4-(3-Ferrocenoyl-cyclopenta-2,4-dienyl)-4-oxo-butyric acid”, the inhibition [1] was 8%, the inhibition [2] was 0% and the inhibition [3] was 64%. The inhibition [11] was “inactive” and the inhibition [5] was 29%.

Cc1ccc(C(=O)c2ccc(CC(=O)O)n2C)cc1 [TOLMETIN] was tested, and the inhibition at 100 µM [7] was 88%, the inhibition at 20 µM [8] was 90% and the inhibition at 100 µM [9] was 85%. It also gave an inhibition at 20 µM [10] of 74% and an inhibition in vivo at 50 mg/kg [6] of 34%.

With “Methyl 5-Ferrocenoyl-1-methyl-1H-pyrrole-2-acetate” the inhibition [1] was 6%, the inhibition [2] was 0% and the inhibition [3] was 0%. The inhibition [4] was “inactive” and the inhibition [5] was 3%.

“2-[2-(3-Cyclopenta-2,4-dienylmethyl-Ferrocenoyl)-2-oxo-ethyl]-benzoic acid” showed an inhibition [1] of 28%, an inhibition [2] of 7% and an inhibition [3] of 0%. The inhibition [12] was “inactive” and the inhibition [5] was 3%.

For “[3-(Cyclopenta-2,4-ferrocenoyl)-4-(4-methyl-benzoyl)-cyclopenta-1,3-dienyl]-acetic acid”, the inhibition [1] was 6%, the inhibition [2] was 2% and the inhibition [3] was 23%. The inhibition [4] was “inactive” and the inhibition [5] was 0%.

Work on “4-Ferrocenoyl-1-methyl-1H-pyrrole-2-acetate” yielded an inhibition [1] of 27%, an inhibition [2] of 20% and an inhibition [3] of 60%. For the same molecule, the inhibition [12] was “inactive” and the inhibition [5] was 32%.

In the case of “(3-Ferrocenoyl-cyclopenta-2,4-dienyl)-acetic acid”, the inhibition [1] is reported as 6%, the inhibition [2] is reported as 5% and the inhibition [3] is reported as 16%. For the same molecule, the inhibition [4] was “inactive” and the inhibition [5] was 0%.

With “2-{5-[3-(4-Methyl-benzoyl)-Ferrocenoyl]-cyclopenta-1,3-dienyl}-acetamide” the inhibition [1] was 15%, the inhibition [2] was 4% and the inhibition [3] was 34%. The inhibition [4] was “inactive” and the inhibition [5] was 0%.
